Results: paper PMC5656813 (Arthritis & Rheumatology (Hoboken, N.j.), 2017)

System: RA patients
Test: Study 2, treatment‐emergent adverse events
Format: in vivo, human
Summary of the method: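 Both double-blind, placebo-controlled trials in RA patients on stable MTX. Oral capsules daily for 4 weeks, with 7–10-day follow-up: 200 mg once daily or 100 mg twice daily (study 1); 30, 75, 150 or 300 mg once daily (study 2). At every visit: AEs, vital signs, hematology, serum biochemistry, coagulation and urinalysis. EKG at baseline and follow-up, plus week 4 in study 1. Safety population, descriptive treatment-emergent AE summaries.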

## O=C(Nc1nc2cccc(-c3ccc(CN4CCS(=O)(=O)CC4)cc3)n2n1)C1CC1 [Filgotinib]
30 mg once daily
  treatment-related TEAE: Lipase increased: 0 number (%) of patients
  treatment-related TEAE: Musculoskeletal and connective tissue disorders: 0 number (%) of patients
  treatment-related TEAE: Nervous system disorders: 0 number (%) of patients
  treatment-related TEAE: Renal and urinary disorders: 0 number (%) of patients
75 mg once daily
  treatment-related TEAE: Abdominal discomfort: 0 number (%) of patients
  treatment-related TEAE: Abdominal pain, upper: 0 number (%) of patients
  treatment-related TEAE: Aspartate aminotransferase increased: 0 number (%) of patients
  treatment-related TEAE: Blood amylase increased: 0 number (%) of patients
  treatment-related TEAE: Blood and lymphatic system disorders: 1 (4.5) number (%) of patients
  treatment-related TEAE: Blood triglycerides increased: 0 number (%) of patients
  treatment-related TEAE: Cystitis, noninfectious: 0 number (%) of patients
  treatment-related TEAE: Duodenogastric reflux: 1 (4.5) number (%) of patients
  treatment-related TEAE: Ear and labyrinth disorders: 0 number (%) of patients
  treatment-related TEAE: Gastrointestinal disorders: 2 (9.1) number (%) of patients
  treatment-related TEAE: Gastrointestinal pain: 0 number (%) of patients
  treatment-related TEAE: General disorders and administration site reactions: 0 number (%) of patients
  treatment-related TEAE: Gingival bleeding: 1 (4.5) number (%) of patients
  treatment-related TEAE: Infections and infestations: 0 number (%) of patients
  treatment-related TEAE: Laboratory findings: 0 number (%) of patients
  treatment-related TEAE: Lipase increased: 0 number (%) of patients
  treatment-related TEAE: Musculoskeletal and connective tissue disorders: 0 number (%) of patients
  treatment-related TEAE: Nervous system disorders: 0 number (%) of patients
  treatment-related TEAE: Renal and urinary disorders: 0 number (%) of patients
150 mg once daily
  treatment-related TEAE: Abdominal discomfort: 0 number (%) of patients
  treatment-related TEAE: Abdominal pain, upper: 0 number (%) of patients
  treatment-related TEAE: Aspartate aminotransferase increased: 0 number (%) of patients
  treatment-related TEAE: Blood amylase increased: 0 number (%) of patients
  treatment-related TEAE: Blood and lymphatic system disorders: 0 number (%) of patients
  treatment-related TEAE: Blood triglycerides increased: 0 number (%) of patients
  treatment-related TEAE: Cystitis, noninfectious: 0 number (%) of patients
  treatment-related TEAE: Duodenogastric reflux: 0 number (%) of patients
  treatment-related TEAE: Ear and labyrinth disorders: 0 number (%) of patients
  treatment-related TEAE: Gastrointestinal disorders: 1 (6.7) number (%) of patients
  treatment-related TEAE: Gastrointestinal pain: 0 number (%) of patients
  treatment-related TEAE: General disorders and administration site reactions: 0 number (%) of patients
  treatment-related TEAE: Gingival bleeding: 0 number (%) of patients
  treatment-related TEAE: Infections and infestations: 0 number (%) of patients
  treatment-related TEAE: Laboratory findings: 0 number (%) of patients
  treatment-related TEAE: Lipase increased: 0 number (%) of patients
  treatment-related TEAE: Musculoskeletal and connective tissue disorders: 0 number (%) of patients
  treatment-related TEAE: Nervous system disorders: 0 number (%) of patients
  treatment-related TEAE: Renal and urinary disorders: 0 number (%) of patients
300 mg once daily
  treatment-related TEAE: Abdominal discomfort: 0 number (%) of patients
  treatment-related TEAE: Abdominal pain, upper: 0 number (%) of patients
  treatment-related TEAE: Aspartate aminotransferase increased: 0 number (%) of patients
  treatment-related TEAE: Blood amylase increased: 0 number (%) of patients
  treatment-related TEAE: Blood and lymphatic system disorders: 0 number (%) of patients
  treatment-related TEAE: Blood triglycerides increased: 0 number (%) of patients
  treatment-related TEAE: Cystitis, noninfectious: 1 (5.0) number (%) of patients
  treatment-related TEAE: Duodenogastric reflux: 0 number (%) of patients
  treatment-related TEAE: Ear and labyrinth disorders: 0 number (%) of patients
  treatment-related TEAE: Gastrointestinal disorders: 2 (10.0) number (%) of patients
  treatment-related TEAE: Gastrointestinal pain: 1 (5.0) number (%) of patients
  treatment-related TEAE: General disorders and administration site reactions: 0 number (%) of patients
  treatment-related TEAE: Gingival bleeding: 0 number (%) of patients
  treatment-related TEAE: Laboratory findings: 0 number (%) of patients
  treatment-related TEAE: Lipase increased: 0 number (%) of patients
  treatment-related TEAE: Musculoskeletal and connective tissue disorders: 0 number (%) of patients
  treatment-related TEAE: Nervous system disorders: 0 number (%) of patients
  treatment-related TEAE: Renal and urinary disorders: 1 (5.0) number (%) of patients
